In ChEMBL document CHEMBL4765243, “Discovery of Novel Bromophenol-Thiosemicarbazone Hybrids as Potent Selective Inhibitors of Poly(ADP-ribose) Polymerase-1 (PARP-1) for Use in Cancer” (J Med Chem, 2019) one finds inhibition and IC50 data, which are given here for 14 molecules.

Structures are written as SMILES.

One data set deals with SK-OV-3. The data set is described as follows: Antiproliferative activity against human SK-OV-3 cells assessed as cell growth inhibition at 20 uM incubated for 48 hrs by MTT assay relative to control.
Conditions: not given
It counts as functional. Background: Tetrazolium assays rely on reduction of a dye to a coloured formazan, in cell work by metabolically active cells.
A word on the inhibition: it is the drop in the measured response relative to a control, in per cent. Consider `COc1cc(/C=N/NC(=S)Nc2cccc(C(F)(F)F)c2)c(Br)c(Br)c1OC`, for which the inhibition at 20 µM was below 0%.
Take `COc1cc(/C=N/NC(=S)Nc2ccccc2)c(Br)c(Br)c1OC`: the inhibition at 20 µM was 90.4%.
The same measure, in the same setting: the figure for `Oc1ccc(/C=N/NC(=S)Nc2ccccc2)cc1O` is below 0%; for `COc1cc(/C=N/NC(N)=S)cc(Br)c1OC` it is below 0%.
Still for that read-out and setting: the figure for `COc1cc(/C=N/NC(=S)Nc2ccc(Cl)cc2)cc(Br)c1OC` is 41.5%; for `COc1cc(Br)c(/C=N/NC(N)=S)cc1OC` it is 20.8%; for `COc1ccc(/C=N/NC(=S)Nc2ccccc2)cc1O` it is 41.4%.
Same read-out and setting: the figure for `COc1cc(/C=N/NC(=S)Nc2ccc(F)cc2)c(Br)c(Br)c1OC` is 66.3%; for `COc1ccc(/C=N/NC(=S)Nc2ccccc2)c(Br)c1O` it is 62.1%; for `COc1cc(/C=N/NC(=S)Nc2cccc(C(F)(F)F)c2)cc(Br)c1OC` it is 63.3%.
As for `COc1cc(/C=N/NC(=S)Nc2ccc(Oc3ccccc3)cc2)cc(Br)c1OC`, the inhibition at 20 µM is 32.3%.
Consider `COc1cc(/C=N/NC(=S)Nc2ccccc2)cc(Br)c1O`, for which the inhibition at 20 µM stood at 56%.

Another data set relates to Bel-7402. The data set is described as follows: Antiproliferative activity against human Bel-7402 cells assessed as cell growth inhibition at 20 uM incubated for 48 hrs by MTT assay relative to control. Type of data set: functional.
Conditions: not given
`COc1cc(/C=N/NC(=S)Nc2cccc(C(F)(F)F)c2)c(Br)c(Br)c1OC`: the inhibition at 20 µM amounted to 12.7%.
Still for that read-out and setting: under `COc1cc(/C=N/NC(=S)Nc2ccccc2)c(Br)c(Br)c1OC` stands 50.3%; under `Oc1ccc(/C=N/NC(=S)Nc2ccccc2)cc1O`, 38.8%.
The same measure, in the same setting: the figure for `COc1cc(/C=N/NC(N)=S)cc(Br)c1OC` is 17.6%; for `COc1cc(/C=N/NC(=S)Nc2ccc(Cl)cc2)cc(Br)c1OC` it is 55.7%.
Still for that read-out and setting: under `COc1cc(Br)c(/C=N/NC(N)=S)cc1OC` stands 18.3%; under `COc1ccc(/C=N/NC(=S)Nc2ccccc2)cc1O`, 32.2%; under `COc1cc(/C=N/NC(=S)Nc2ccc(F)cc2)c(Br)c(Br)c1OC`, 54.6%.
Take `COc1ccc(/C=N/NC(=S)Nc2ccccc2)c(Br)c1O`: the inhibition at 20 µM was 36.4%.
Turning to `COc1cc(/C=N/NC(=S)Nc2cccc(C(F)(F)F)c2)cc(Br)c1OC`, the inhibition at 20 µM amounted to 26%.
Still for that read-out and setting: under `COc1cc(/C=N/NC(=S)Nc2ccc(Oc3ccccc3)cc2)cc(Br)c1OC` stands 33.8%; under `COc1cc(/C=N/NC(=S)Nc2ccccc2)cc(Br)c1O`, 25.3%.

The test system of the next data set is HepG2. Briefly: Antiproliferative activity against human HepG2 cells assessed as cell growth inhibition at 20 uM incubated for 48 hrs by MTT assay relative to control. Type of data set: functional.
Conditions: not given
On to `COc1cc(/C=N/NC(=S)Nc2cccc(C(F)(F)F)c2)c(Br)c(Br)c1OC`, for which the inhibition at 20 µM came out at 43.2%.
Still for that read-out and setting: the figure for `COc1cc(/C=N/NC(=S)Nc2ccccc2)c(Br)c(Br)c1OC` is 54.6%.
Still for that read-out and setting: under `Oc1ccc(/C=N/NC(=S)Nc2ccccc2)cc1O` stands below 0%.
On the same count and under the same terms, the figure for `COc1cc(/C=N/NC(N)=S)cc(Br)c1OC` is 61.1%; for `COc1cc(/C=N/NC(=S)Nc2ccc(Cl)cc2)cc(Br)c1OC` it is 46.6%.
In the case of `COc1cc(Br)c(/C=N/NC(N)=S)cc1OC`, the inhibition at 20 µM came out at 37.6%.
Take `COc1ccc(/C=N/NC(=S)Nc2ccccc2)cc1O`: the inhibition at 20 µM is 38%.
The same measure, in the same setting: under `COc1cc(/C=N/NC(=S)Nc2ccc(F)cc2)c(Br)c(Br)c1OC` stands 60.5%; under `COc1ccc(/C=N/NC(=S)Nc2ccccc2)c(Br)c1O`, 65.6%.
On to `COc1cc(/C=N/NC(=S)Nc2cccc(C(F)(F)F)c2)cc(Br)c1OC`, for which the inhibition at 20 µM worked out at 36.4%.
As for `COc1cc(/C=N/NC(=S)Nc2ccc(Oc3ccccc3)cc2)cc(Br)c1OC`, the inhibition at 20 µM was below 0%.
On the same count and under the same terms, the figure for `COc1cc(/C=N/NC(=S)Nc2ccccc2)cc(Br)c1O` is 62%.

The test system of the next data set is Caco-2. The data set is described as follows: Antiproliferative activity against human Caco-2 cells assessed as cell growth inhibition at 20 uM incubated for 48 hrs by MTT assay relative to control. It counts as functional.
Conditions: not given
In the case of `COc1cc(/C=N/NC(=S)Nc2cccc(C(F)(F)F)c2)c(Br)c(Br)c1OC`, the inhibition at 20 µM worked out at 6.4%.
For the molecule `COc1cc(/C=N/NC(=S)Nc2ccccc2)c(Br)c(Br)c1OC`, the inhibition at 20 µM was determined as 14.2%.
Same read-out and setting: under `Oc1ccc(/C=N/NC(=S)Nc2ccccc2)cc1O` stands 78.2%; under `COc1cc(/C=N/NC(N)=S)cc(Br)c1OC`, 18.9%; under `COc1cc(/C=N/NC(=S)Nc2ccc(Cl)cc2)cc(Br)c1OC`, 55.4%.
On to `COc1cc(Br)c(/C=N/NC(N)=S)cc1OC`, for which the inhibition at 20 µM was 8.65%.
Still for that read-out and setting: under `COc1ccc(/C=N/NC(=S)Nc2ccccc2)cc1O` stands 71.4%; under `COc1cc(/C=N/NC(=S)Nc2ccc(F)cc2)c(Br)c(Br)c1OC`, 24.5%.
As for `COc1ccc(/C=N/NC(=S)Nc2ccccc2)c(Br)c1O`, the inhibition at 20 µM came to 82.4%.
With `COc1cc(/C=N/NC(=S)Nc2cccc(C(F)(F)F)c2)cc(Br)c1OC`, the inhibition at 20 µM turned out to be 21%.
Still for that read-out and setting: under `COc1cc(/C=N/NC(=S)Nc2ccc(Oc3ccccc3)cc2)cc(Br)c1OC` stands 76.3%.
The same measure, in the same setting: under `COc1cc(/C=N/NC(=S)Nc2ccccc2)cc(Br)c1O` stands 62.9%.

Test system in a further data set: not listed separately
Briefly: Cytotoxicity against human HL7702 cells assessed as cell growth inhibition at 20 uM incubated for 48 hrs by MTT assay relative to control. Type of data set: cell-based. To be noted: HL7702 (L02) cells.
With `COc1cc(/C=N/NC(=S)Nc2cccc(C(F)(F)F)c2)c(Br)c(Br)c1OC`, the inhibition at 48 h, 20 µM is 71.1%.
Regarding `COc1cc(/C=N/NC(=S)Nc2ccccc2)c(Br)c(Br)c1OC`, the inhibition at 48 h, 20 µM was 86.4%.
The same measure, in the same setting: under `Oc1ccc(/C=N/NC(=S)Nc2ccccc2)cc1O` stands 76.4%.
Same read-out and setting: the figure for `COc1cc(/C=N/NC(N)=S)cc(Br)c1OC` is 2.11%; for `COc1cc(/C=N/NC(=S)Nc2ccc(Cl)cc2)cc(Br)c1OC` it is 42.9%.
The same measure, in the same setting: under `COc1cc(Br)c(/C=N/NC(N)=S)cc1OC` stands 42.5%; under `COc1ccc(/C=N/NC(=S)Nc2ccccc2)cc1O`, 41.4%.
With `COc1cc(/C=N/NC(=S)Nc2ccc(F)cc2)c(Br)c(Br)c1OC`, the inhibition at 48 h, 20 µM was 85.1%.
Still for that read-out and setting: the figure for `COc1ccc(/C=N/NC(=S)Nc2ccccc2)c(Br)c1O` is 46.9%; for `COc1cc(/C=N/NC(=S)Nc2cccc(C(F)(F)F)c2)cc(Br)c1OC` it is 58.6%.
The same measure, in the same setting: under `COc1cc(/C=N/NC(=S)Nc2ccc(Oc3ccccc3)cc2)cc(Br)c1OC` stands 75.9%.
Still for that read-out and setting: under `COc1cc(/C=N/NC(=S)Nc2ccccc2)cc(Br)c1O` stands 40.7%.

In the next data set the test system is SK-OV-3. Briefly: Antiproliferative activity against human SK-OV-3 cells assessed as cell growth inhibition incubated for 48 hrs by MTT assay. Type of data set: functional, cell-based. To be noted: SK-OV-3, 48 h. The method in brief:
(§1)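 Cells seeded in 96-well plates and exposed to compounds for 48 h; viability read by MTT. Each experiment repeated three times. SK-OV-3 grown in McCOY's 5A, Bel-7402 and HL-7702 in RPMI-1640, HepG2 in DMEM, Caco-2 in MEM.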
The term IC50 denotes the concentration that gives 50% inhibition. Consider `COc1cc(/C=N/NC(=S)Nc2ccccc2)c(Br)c(Br)c1OC`, for which the IC50 amounted to 9.25 µM.

The test system of another data set is Bel-7402. Briefly: Antiproliferative activity against human Bel-7402 cells assessed as cell growth inhibition incubated for 48 hrs by MTT assay. It counts as functional, cell-based. To be noted: Bel-7402, 48 h. In outline:
as §1
Regarding `COc1cc(/C=N/NC(=S)Nc2ccccc2)c(Br)c(Br)c1OC`, the IC50 stood at 30.2 µM.

The subject of another data set is HepG2. The data set is described as follows: Antiproliferative activity against human HepG2 cells assessed as cell growth inhibition incubated for 48 hrs by MTT assay. Type of data set: functional, cell-based. Conditions: HepG2, 48 h. The method in brief: as §1
As to `COc1cc(/C=N/NC(=S)Nc2ccccc2)c(Br)c(Br)c1OC`, the IC50 turned out to be 25.7 µM.

Another data set relates to Caco-2. The data set is described as follows: Antiproliferative activity against human Caco-2 cells assessed as cell growth inhibition incubated for 48 hrs by MTT assay. To be noted: Caco-2, 48 h. It counts as functional, cell-based. The method in brief: as §1
`COc1cc(/C=N/NC(=S)Nc2ccccc2)c(Br)c(Br)c1OC`: the IC50 came to 9.97 µM.

The test system of another data set is L02. The data set is described as follows: Cytotoxicity against human HL7702 cells assessed as cell growth inhibition incubated for 48 hrs by MTT assay. Type of data set: cell-based. To be noted: L02, 48 h. In outline:
as §1
Take `COc1cc(/C=N/NC(=S)Nc2ccccc2)c(Br)c(Br)c1OC`: the IC50 amounted to 22.6 µM.

For a further data set, the target named is Poly [ADP-ribose] polymerase 1 (Homo sapiens, UniProt P09874). Conditions: dose 100.0 nM, time 30.0 min.
Chain of Poly [ADP-ribose] polymerase 1 (P09874 whole entry): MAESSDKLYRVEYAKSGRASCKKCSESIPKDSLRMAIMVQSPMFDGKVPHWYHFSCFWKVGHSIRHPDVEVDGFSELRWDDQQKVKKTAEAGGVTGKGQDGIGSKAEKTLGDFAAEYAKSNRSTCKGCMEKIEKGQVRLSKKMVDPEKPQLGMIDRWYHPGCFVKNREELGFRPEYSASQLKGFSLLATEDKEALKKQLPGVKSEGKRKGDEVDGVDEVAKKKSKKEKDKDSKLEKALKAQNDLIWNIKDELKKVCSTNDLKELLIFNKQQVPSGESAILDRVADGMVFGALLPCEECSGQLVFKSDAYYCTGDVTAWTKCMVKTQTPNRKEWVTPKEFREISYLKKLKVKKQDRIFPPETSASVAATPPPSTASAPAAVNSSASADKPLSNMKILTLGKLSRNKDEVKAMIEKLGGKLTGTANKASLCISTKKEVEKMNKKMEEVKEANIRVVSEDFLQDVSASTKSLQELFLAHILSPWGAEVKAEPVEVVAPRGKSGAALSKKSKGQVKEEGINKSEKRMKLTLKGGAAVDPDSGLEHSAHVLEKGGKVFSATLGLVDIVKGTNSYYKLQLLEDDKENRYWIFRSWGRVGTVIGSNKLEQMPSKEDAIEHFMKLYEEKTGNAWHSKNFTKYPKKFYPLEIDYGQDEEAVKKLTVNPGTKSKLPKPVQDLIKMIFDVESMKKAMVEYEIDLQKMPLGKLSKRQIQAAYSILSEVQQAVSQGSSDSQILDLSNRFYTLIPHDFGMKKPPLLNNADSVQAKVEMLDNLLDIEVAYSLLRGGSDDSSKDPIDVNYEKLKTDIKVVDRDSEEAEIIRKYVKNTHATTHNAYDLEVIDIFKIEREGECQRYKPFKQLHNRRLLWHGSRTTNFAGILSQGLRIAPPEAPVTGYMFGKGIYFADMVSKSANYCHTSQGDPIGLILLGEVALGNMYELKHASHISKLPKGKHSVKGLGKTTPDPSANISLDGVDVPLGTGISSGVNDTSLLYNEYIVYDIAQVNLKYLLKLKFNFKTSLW
Take `COc1ccc(/C=N/NC(N)=S)cc1O`: the inhibition was found to be 28.1%.
For `COc1cc(/C=N/NC(N)=S)ccc1O`, the inhibition is 28%.
`COc1cc(/C=N/NC(=S)Nc2cccc(C(F)(F)F)c2)c(Br)c(Br)c1OC` displayed an inhibition of 23%.
The same measure, in the same setting: under `COc1cc(/C=N/NC(=S)Nc2ccccc2)c(Br)c(Br)c1OC` stands 43.8%.
The same measure, in the same setting: the figure for `Oc1ccc(/C=N/NC(=S)Nc2ccccc2)cc1O` is 40.7%.
Still for that read-out and setting: the figure for `COc1cc(/C=N/NC(N)=S)cc(Br)c1OC` is 23.2%; for `COc1cc(/C=N/NC(=S)Nc2ccc(Cl)cc2)cc(Br)c1OC` it is 32.2%; for `COc1cc(Br)c(/C=N/NC(N)=S)cc1OC` it is 42.6%.
In turn, `COc1ccc(/C=N/NC(=S)Nc2ccccc2)cc1O` displayed an inhibition of 37.5%.
Same read-out and setting: the figure for `COc1cc(/C=N/NC(=S)Nc2ccc(F)cc2)c(Br)c(Br)c1OC` is 46.6%; for `COc1ccc(/C=N/NC(=S)Nc2ccccc2)c(Br)c1O` it is 42.9%; for `COc1cc(/C=N/NC(=S)Nc2cccc(C(F)(F)F)c2)cc(Br)c1OC` it is 38.3%.
The same measure, in the same setting: the figure for `COc1cc(/C=N/NC(=S)Nc2ccc(Oc3ccccc3)cc2)cc(Br)c1OC` is 27.7%; for `COc1cc(/C=N/NC(=S)Nc2ccccc2)cc(Br)c1O` it is 35.5%.
